From PMC6645473 (ACS Omega, 2018)
“Also recorded” adds a separate entry of the source. Where no end group is shown, it is not given here. [ ]: non-standard residue; d: D form. Nle = CCCC[C@H](N)C(=O)O; Nva = CCC[C@H](N)C(=O)O; Aib = CC(C)(N)C(=O)O

Columns and labels:
[1] = system: Aβ1–42 toxicity in PC-12 cells; experiment: MTT cell viability assay, Aβ1–42 co-incubated with tetrapeptides; type: cell-based; settings: calculated from OD570 of MTT assay in PC-12 cells
Procedure, shortened: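 PC-12 cells were grown in F-12K with 5% FBS and 10% horse serum and used at 70% confluence. For the assay, medium was switched to F-12K with 10% FBS, and cells were seeded at 17 000/well overnight. Monomerized Aβ1–42 was added with test peptide (DMSO stock diluted in PBS; 1:1, 1:5, 1:10) for 6 h. MTT was then added for 4 h, followed by DMSO solubilization and OD570. Inhibition % = 100×(OD peptide+Aβ − OD Aβ)/(OD control − OD Aβ).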

[2] = system: Aβ1–40 toxicity for PC-12 cells; experiment: MTT cell viability assay with Aβ1–40; type: cell-based; settings: data not shown
Aβ1–42 [3] = molecular target: T1, Aβ1–42 (Homo sapiens, UniProt P05067); experiment: ThT fluorescence assay of Aβ1–42 aggregation; type: biochemical; settings: Aβ1–42 2 μM + peptide 20 μM (1:10), Aβ1–42 alone = 100%, n = 3
Procedure, shortened: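 Aβ1–42 (2 μM) was incubated with test peptide at 1:10 in wells containing ThT (2.5 μM, glycine-NaOH pH 8.5), at 37 °C with shaking at 200 rpm. Fluorescence (ex 445/em 485 nm) was read at intervals over 7 days. Blank was subtracted, and RFU was normalized to the Aβ1–42-alone rise over ThT alone (100%). Triplicates were averaged.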

Aβ1–42 [4] = molecular target: T1, Aβ1–42; experiment: Circular dichroism secondary structure analysis of Aβ1–42; type: biochemical; settings: CD, Aβ1–42/peptide 1:5, 12 h, 37 °C
Procedure, shortened: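 Aβ1–42 (NaOH stock diluted to 20 μM in sodium phosphate buffer) mixed 1:5 with test peptide (TFE stock diluted to 100 μM), 12 h at 37 °C. Spectra taken at 0 and 12 h, 190–260 nm, 37 °C, 1 mm cell, 50 nm/min, 2 nm bandwidth, averaging 3 scans. Buffer blank and inhibitor-alone spectra subtracted, then deconvolution into secondary-structure percentages.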

Aβ1–42 [5] = molecular target: T1, Aβ1–42; experiment: Electron microscopy; settings: HRTEM and STEM, Aβ1–42/test peptide 1:5, 37 °C, 72 h
Procedure, shortened: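 HFIP-treated Aβ1–42 (50 μM in 10 mM sodium phosphate buffer, pH 7.4) mixed in equal volumes with test or control tetrapeptide (250 μM, from DMSO stock) to give 1:5, then held 72 h at 37 °C. Peptides alone were imaged too. Samples were fixed on carbon-coated copper grids with 0.5% glutaraldehyde, washed in water, negatively stained with 2% uranyl acetate and imaged at 120 keV.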

[6] = Electron microscopy of tetrapeptides incubated alone; type: physicochemical; settings: HRTEM and STEM, peptide alone in SPB pH 7.4, 37 °C, 72 h
Procedure, shortened: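 Test peptide stock (5 mM in DMSO) diluted to 250 μM in 10 mM SPB, pH 7.4, and incubated alone at 37 °C for 72 h. A droplet is fixed on carbon-coated copper grids with 0.5% glutaraldehyde, washed with ultrapure water and negatively stained with 2% uranyl acetate. Grids are imaged by HRTEM/STEM at 120 keV.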

T1 sequence (P05067 672-713): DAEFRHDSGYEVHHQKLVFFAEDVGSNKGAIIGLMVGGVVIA

Substance	inhibition (%) of Aβ1–42 (2 μM) ([1]; test peptide 2 μM)	inhibition (%) of Aβ1–42 (2 μM) ([1]; test peptide 10 μM)	inhibition (%) of Aβ1–42 (2 μM) ([1]; test peptide 20 μM)	other results
[Aib]VIA [compound 10]	1.0%	9.0%	13.0%	–
[dL]VIA [compound 4]	0%	0%	2.0%	–
VV[Aib]A [compound 34]	1.0%	0%	11.0%	–
V[Aib]IA [compound 20]	0%	22.0%	–	inhibition of Aβ1–40 toxicity [2]: did not show inhibition; also recorded: lack of activity; RFU, time-dependent ThT study (Aβ1–42 [3]; at 24 h): 6%; RFU, time-dependent ThT study (Aβ1–42 [3]; at 3 days): 4%; RFU, time-dependent ThT study (Aβ1–42 [3]; at 5 days): 10.9%; RFU, time-dependent ThT study (Aβ1–42 [3]; at 7 days): 11.4%; random coil form of Aβ1–42 co-incubated with inhibitor (Aβ1–42 [4]; Aβ1–42 alone at 12 h 42.3%): 58.5%; β-sheet conformation of Aβ1–42 co-incubated with inhibitor (Aβ1–42 [4]; Aβ1–42 alone at 12 h 47.1%): 14.2%; morphology of Aβ1–42 aggregates upon co-incubation (Aβ1–42 [5]): no such aggregates were formed; self-aggregation of peptide incubated alone [6]: did not exhibit any self-aggregation
V[dP]IA [compound 18]	7.0%	20.0%	64.0%	–
[dA]VIA [compound 3]	0%	0%	0%	–
VV[dF]A [compound 35]	4.0%	10.0%	9.0%	–
Pro-Val-Ile-Ala [compound 9]	0%	0%	0%	–
Leu-Val-Ile-Ala [compound 5]	0%	0%	0%	–
V[dV]IA [compound 12]	0%	0%	0%	–
[dI]VIA [compound 6]	0%	0%	0%	–
Val-Val-Ile-Leu [compound 41]	0%	0%	0%	–
Val-Val-Ile-Val [compound 40]	4.0%	13.0%	9.0%	–
[dP]VIA [compound 8]	5.0%	9.0%	4.0%	–
VVI[dF] [compound 43]	0%	0%	4.0%	morphology of Aβ1–42 aggregates upon co-incubation (Aβ1–42 [5]): small truncated aggregates were found in bunches; self-aggregation of peptide incubated alone [6]: large clusters of amorphous aggregates
Val-Ile-Ile-Ala [compound 17]	0%	0%	0%	–
Val-Pro-Ile-Ala [compound 19]	16.0%	17.0%	24.0%	–
V[dL]IA [compound 14]	5.0%	0%	1.0%	–
Pro-Pro-Ile-Ala [compound 25]	14.0%	39.0%	90.0%	–
Val-Val-Leu-Ala [compound 29]	10.0%	0%	0%	–
VV[dP]A [compound 32]	27.0%	26.0%	21.0%	–

Substance	inhibition (%) of Aβ1–42 (2 μM) ([1]; test peptide 2 μM)	inhibition (%) of Aβ1–42 (2 μM) ([1]; test peptide 10 μM)	inhibition (%) of Aβ1–42 (2 μM) ([1]; test peptide 20 μM)	other results
Ile-Val-Ile-Ala [compound 7]	0%	3.0%	2.0%	–
V[dF]IA [compound 21]	0%	5.0%	0%	–
Val-Val-Val-Ala [compound 31]	0%	0%	3.0%	–
V[dI]IA [compound 16]	20.0%	20.0%	27.0%	–
Val-Val-Pro-Ala [compound 33]	0%	0%	3.0%	–
Val-Val-Ile-Phe [compound 44]	0%	0%	0%	–
VV[dL]A [compound 28]	0%	2.0%	10.0%	–
VVI[dA] [compound 39]	0%	–	4.0%	–
V[dA]IA [compound 13]	0%	0%	0%	–
Val-Val-Ile-Ile [compound 42]	24.0%	27.0%	29.0%	–
[Nva]VIA [compound 11]	0%	0%	0%	–
Val-Val-Phe-Ala [compound 36]	0%	0%	0%	–
VV[dI]A [compound 26]	0%	0%	0%	–
Val-Val-Ile-Ala [compound 1, reference compound]	8.0%	30.0%	–	–
Val-Leu-Ile-Ala [compound 15]	0%	0%	13.0%	–
VV[Nle]A [compound 38]	0%	0%	0%	–
VV[Nva]A [compound 37]	0%	0%	1.0%	–
VV[dV]A [compound 30]	0%	0%	0%	–
[Aib][Aib]IA [compound 24]	13.0%	18.0%	73.0%	–
VV[dA]A [compound 27]	0%	0%	11.0%	–
